Consider 17 compounds from ChEMBL document CHEMBL1833887, “Synthesis and evaluation of 7-substituted 4-aminoquinoline analogues for antimalarial activity” (J Med Chem, 2011).

The nature of series [1]: Solubility of the compound at pH 7.4 after 18 hrs by UV spectroscopic analysis. The class given is physicochemical. The settings on record: buffer. In outline: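 Kinetic solubility. A 10 mM stock is diluted 1:100 into PBS pH 7.4 and incubated 18 h at room temperature, then filtered; the filtrate is mixed 1:1 with 1-propanol. UV spectrum (250–500 nm) compared by AUC with a 1-propanol/PBS reference. Single experiment in triplicate.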

Series [2] can be described thus: Permeability of the compound at pH 7.4 after 30 mins by PAMPA. The class given is ADME. The note with it: read-out: permeability. In outline: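 PAMPA at pH 7.4. A 10 mM DMSO stock is diluted into system solution buffer; its UV spectrum serves as reference. Membrane painted with GIT lipid, acceptor chamber holds acceptor solution buffer. Sandwich stirred for 30 min, aqueous boundary layer set to 40. Donor and acceptor UV spectra read at 250–500 nm. Permeability coefficient from the AUCs of reference, donor and acceptor. Single experiment in triplicate.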
On the technique in general: In PAMPA a lipid-coated filter parts donor from acceptor wells.

The nature of series [3]: Dissociation constant, pKa of the compound. The series is classed as physicochemical.
The subject of series [4] is Plasmodium falciparum. In words: Antimalarial activity against chloroquine-sensitive Plasmodium falciparum 3D7 infected in human erythrocytes assessed as reduction in parasitemia after 72 hrs by spectrophotometry. The class given is functional, organism-based. The note with it: 3D7, 72 h.
For series [5], the system named is Plasmodium falciparum. The experiment in a line: Antimalarial activity against chloroquine-resistant Plasmodium falciparum K1 infected in human erythrocytes assessed as reduction in parasitemia after 72 hrs by spectrophotometry. The series is classed as functional, organism-based. The note with it: K1, 72 h.
The test system of series [6] is Plasmodium falciparum. The experiment in a line: Ratio of EC50 for chloroquine-resistant Plasmodium falciparum K1 infected in human erythrocytes to EC50 for chloroquine-sensitive Plasmodium falciparum 3D7 infected in human erythrocytes. The class given is functional.
The test system of series [7] is HepG2. In words: Cytotoxicity against human HepG2 cells assessed as intracellular ATP level after 72 hrs by Celltiter-Glo luminescent assay. The series is classed as cell-based. The settings on record: HepG2, 72 h.
Series [8] is described as follows: Ratio of EC50 for human HepG2 cells to EC50 for Plasmodium falciparum 3D7 infected in human erythrocytes.
Series [9] is described as follows: Ratio of EC50 for human HepG2 cells to EC50 for Plasmodium falciparum K1 infected in human erythrocytes.

≈ marks a conversion by molar mass, not a printed value.

Usually solubility stands for the concentration that dissolves in the medium under given conditions. Read a high solubility as much dissolved substance. What is called pKa is the pH at which an ionisable group is half protonated. High values mean a weaker acid or stronger base, low ones a stronger acid or weaker base. One may read the EC50 as the concentration at which the effect is half-maximal. In turn, `CC(C)(C)c1ccc(Oc2ccc3c(NCCCNCc4ccc5c(c4)OCO5)ccnc3c2)cc1` yielded a solubility at 18 h in [1] of 14.5 µM (≈ 7.01 µg/mL). Moreover, in [2], the Papp at 0.5 h was found to be 317 ×10⁻⁶ cm/s. In series [3], this compound returned a pKa of 9.28. In addition, the EC50 in series [4] came to 137 nM; in series [5] it was 2450 nM; in [7] it was 0.9 µM. For the same compound, the “Ratio EC50” value is recorded as 17.9 in series [6], 7 in series [8] and 0.4 in [9].
Turning to `c1cc(NCCCNCc2ccc3c(c2)OCO3)c2ccc(CC3CCCCC3)cc2n1`, the concentration in solution in series [1] (solubility at 18 h) came to 4.2 µM (≈ 1.81 µg/mL). Also, the Papp at 0.5 h in series [2] worked out at 23 ×10⁻⁶ cm/s. In addition, the pKa in [3] was 9.47. The values for the EC50 in series [4], in [5] and in [7] were 41 nM, 701 nM and 6.29 µM, respectively. In addition, the results for the “Ratio EC50” value in [6], in series [8] and in series [9] were 17.3, 155.2 and 9, respectively.
In series [1], `N#Cc1ccc(Cc2ccc3c(NCCCNCc4ccco4)ccnc3c2)cc1` gave a solubility at 18 h of 4.2 µM (≈ 1.67 µg/mL). For the same compound, the Papp at 0.5 h in series [2] was found to be 23 ×10⁻⁶ cm/s. For the same compound, in series [3], the pKa was 9.47. The EC50 stood at 39 nM in series [4], 382 nM in series [5] and 7.91 µM in series [7]. For the same compound, the entries for the “Ratio EC50” value in series [6], in [8] and in series [9] were 9.7, 201.9 and 20.7, respectively.
For `COc1ccc(F)cc1CNCCCNc1ccnc2cc(Oc3ccc(Cl)cc3)ccc12`, in [1], the solubility at 18 h is 14.5 µM (≈ 6.76 µg/mL). Moreover, the Papp at 0.5 h in series [2] came out at 317 ×10⁻⁶ cm/s. For the same compound, the pKa in series [3] turned out to be 9.28. Besides, the concentration for a half-maximal effect (EC50) in series [4] was found to be 31 nM; in [5], 109 nM; in series [7] it was 4.5 µM. Further, the “Ratio EC50” value in series [6] was 3.5; in [8], 143; in [9], 41.
Compound `COc1ccc(F)cc1CNCCCNc1ccnc2cc(Cc3ccc(F)cc3)ccc12` showed a solubility at 18 h in series [1] of 4.2 µM (≈ 1.88 µg/mL). Besides, the Papp at 0.5 h in [2] amounted to 23 ×10⁻⁶ cm/s. The same compound showed a pKa in [3] of 9.47. Besides, the EC50 came out at 75 nM in [4], 580 nM in series [5] and 3.53 µM in [7]. Further, the “Ratio EC50” value turned out to be 7.8 in [6], 47.1 in [8] and 6.1 in [9].
In turn, `COc1ccc(F)cc1CNCCCNc1ccnc2cc(Cc3ccc4c(c3)OCO4)ccc12` came in with a solubility at 18 h in series [1] of 32 µM (≈ 15.2 µg/mL). The Papp at 0.5 h in series [2] is 237 ×10⁻⁶ cm/s. The compound also gave a pKa in series [3] of 9.47. Further, the figures for the concentration giving a half-maximal response (EC50) in series [4], in [5] and in series [7] were 31 nM, 24 nM and 6.04 µM, respectively. Moreover, the “Ratio EC50” value is 0.8 in [6], 194.7 in series [8] and 255.8 in series [9].
`FC(F)(F)c1cc(-c2ccc3c(NCCCNCc4ccco4)ccnc3c2)cc(C(F)(F)F)c1` gave a solubility at 18 h in series [1] of 32 µM (≈ 15.8 µg/mL). For the same compound, the Papp at 0.5 h in series [2] amounted to 237 ×10⁻⁶ cm/s. Also, the pKa in series [3] worked out at 9.47. Also, the figures for the concentration giving a half-maximal response (EC50) in series [4], in series [5] and in series [7] were 285 nM, 972 nM and 2.41 µM, respectively. Further, the “Ratio EC50” value worked out at 3.4 in [6], 8.5 in series [8] and 2.5 in series [9].
`Fc1ccc(-c2ccc3c(NCCCNCc4ccco4)ccnc3c2)cc1`: the solubility at 18 h in series [1] is 32 µM (≈ 12 µg/mL). The Papp at 0.5 h in series [2] was 237 ×10⁻⁶ cm/s. Moreover, the pKa in series [3] turned out to be 9.47. For the same compound, the concentration giving a half-maximal response (EC50) amounted to 32 nM in series [4], 69 nM in series [5] and 7.76 µM in [7]. The results for the “Ratio EC50” value in series [6], in series [8] and in series [9] were 2.1, 240.4 and 113.2, respectively.
Consider `COc1ccc(F)cc1CNCCCNc1ccnc2cc(Cc3ccc(C#N)cc3)ccc12`, for which the concentration in solution in series [1] (solubility at 18 h) was 4.2 µM (≈ 1.91 µg/mL). In [2], the Papp at 0.5 h worked out at 23 ×10⁻⁶ cm/s. In series [3], this compound yielded a pKa of 9.47. Further, the EC50 in series [4] amounted to 28 nM; in series [5], 770 nM; in [7], 6.05 µM. In addition, the “Ratio EC50” value came to 27.5 in series [6], 216.2 in [8] and 7.9 in series [9].
Regarding `Cc1cc(C)cc(Cc2ccc3c(NCCCNCc4ccco4)ccnc3c2)c1`, the solubility at 18 h in series [1] worked out at 4.2 µM (≈ 1.68 µg/mL). The Papp at 0.5 h in [2] turned out to be 23 ×10⁻⁶ cm/s. In [3], this compound displayed a pKa of 9.47. The values for the EC50 in series [4], in series [5] and in series [7] were 9 nM, 678 nM and 6.27 µM, respectively. Moreover, the “Ratio EC50” value came to 77 in series [6], 712.1 in series [8] and 9.2 in [9].
As to `CC(C)(C)c1ccc(-c2ccc3c(NCCCNCc4ccc5c(c4)OCO5)ccnc3c2)cc1`, in series [1], the concentration in solution (solubility at 18 h) was 32 µM (≈ 15 µg/mL). For the same compound, the Papp at 0.5 h in series [2] was 237 ×10⁻⁶ cm/s. The pKa in [3] stood at 9.47. In addition, the figures for the EC50 in series [4], in [5] and in [7] were 223 nM, 490 nM and 1.37 µM, respectively. Also, the “Ratio EC50” value in [6] is 2.2; in [8] it was 6.2; in series [9] it was 2.8.
`c1ccc(-c2ccc3c(NCCCNCc4ccco4)ccnc3c2)cc1`: the solubility at 18 h in series [1] was 32 µM (≈ 11.4 µg/mL). For the same compound, in [2], the Papp at 0.5 h was found to be 237 ×10⁻⁶ cm/s. Moreover, the pKa in series [3] was found to be 9.47. The results for the half-maximal effective concentration (EC50) in series [4], in series [5] and in [7] were 20 nM, 128 nM and 5.92 µM, respectively. Further, the “Ratio EC50” value is given as 6.3 in series [6], 291.6 in series [8] and 46.4 in series [9].
`COc1cccc(CNCCCNc2ccnc3cc(Cc4ccc(F)cc4Cl)ccc23)c1O` returned a solubility at 18 h in series [1] of 4.2 µM (≈ 2.02 µg/mL). In series [2], the Papp at 0.5 h turned out to be 23 ×10⁻⁶ cm/s. Further, in series [3], the pKa is 9.47. Besides, the figures for the EC50 in series [4], in [5] and in series [7] were 13 nM, 5140 nM and 2.35 µM, respectively. Also, the “Ratio EC50” value is on record as 404.4 in [6], 185.4 in series [8] and 0.5 in series [9].
Compound `COc1cccc(Oc2ccc3c(NCCCNCc4cc(F)ccc4OC)ccnc3c2)c1` showed a solubility at 18 h in [1] of 14.5 µM (≈ 6.69 µg/mL). For the same compound, the Papp at 0.5 h in [2] turned out to be 317 ×10⁻⁶ cm/s. In series [3], the pKa was determined as 9.28. Besides, the values for the concentration giving a half-maximal response (EC50) in series [4], in series [5] and in series [7] were 2360 nM, 296 nM and 7.1 µM, respectively. Further, the “Ratio EC50” value came out at 0.1 in series [6], 3 in [8] and 24 in series [9].
`COc1cccc(CNCCCNc2ccnc3cc(-c4cc(C(F)(F)F)cc(C(F)(F)F)c4)ccc23)c1O` registered a solubility at 18 h in series [1] of 32 µM (≈ 17.6 µg/mL). In addition, the Papp at 0.5 h in series [2] was 237 ×10⁻⁶ cm/s. Moreover, the pKa in series [3] was 9.47. Besides, the EC50 in [4] worked out at 29 nM; in [5] it was 209 nM; in [7] it was 0.94 µM. The “Ratio EC50” value in [6] worked out at 7.2; in [8] it was 32.4; in series [9] it was 4.5.
`Fc1ccc(Oc2ccc3c(NCCCNCc4ccc5c(c4)OCO5)ccnc3c2)cc1` displayed a solubility at 18 h in series [1] of 14.5 µM (≈ 6.46 µg/mL). In addition, the Papp at 0.5 h in series [2] was determined as 317 ×10⁻⁶ cm/s. The pKa in series [3] was found to be 9.28. In addition, the EC50 in series [4] was found to be 15 nM; in [5], 667 nM; in [7], 16 µM. Also, the “Ratio EC50” value in series [6] is listed as 44.5; in series [8] it was 1067; in [9], 24.
As for `COc1cccc(CNCCCNc2ccnc3cc(CC(C)C)ccc23)c1O`, the solubility at 18 h in [1] was found to be 4.2 µM (≈ 1.65 µg/mL). For the same compound, the Papp at 0.5 h in series [2] was 23 ×10⁻⁶ cm/s. The same compound showed a pKa in series [3] of 9.47. For the same compound, the EC50 stood at 20 nM in series [4], 8130 nM in series [5] and 2.92 µM in series [7]. Moreover, the results for the “Ratio EC50” value in series [6], in series [8] and in series [9] were 402.5, 144.5 and 0.4, respectively.
